Reference: publication PMC3861362 (Clinical Pharmacology : Advances and Applications, 2013)
“Also recorded” adds a separate entry of the source. Where two headings read alike, the source gives them in different places.

How the values were obtained:
[1] = assay type: in vivo, human (healthy Chinese subjects); details: for CL renal: plasma and urine, CLR
[2] = tested on: breast cancer resistance protein; details: cited from earlier work
CYP3A4 = details: minor contribution from other CYP enzymes; cited from earlier work
[3] = assay type: in vivo, human (healthy Chinese subjects)
Summary of the method: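 Dosing was 10 mg once on day 1, then 10 mg twice daily for 6 d, ending with the morning dose on day 9. Subjects were confined to the facility throughout and monitored for adverse events, with physical examinations, vital signs, ECGs and clinical laboratory tests.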

[4] = cited from earlier work
P-glycoprotein = details: cited from earlier work
bovine factor Xa = bovine factor Xa (Bos taurus, UniProt P00743); experiment: Plasma anti-Xa activity by chromogenic assay after apixaban dosing; assay type: in vivo
Chain of bovine factor Xa (P00743 234-492 limits assumed): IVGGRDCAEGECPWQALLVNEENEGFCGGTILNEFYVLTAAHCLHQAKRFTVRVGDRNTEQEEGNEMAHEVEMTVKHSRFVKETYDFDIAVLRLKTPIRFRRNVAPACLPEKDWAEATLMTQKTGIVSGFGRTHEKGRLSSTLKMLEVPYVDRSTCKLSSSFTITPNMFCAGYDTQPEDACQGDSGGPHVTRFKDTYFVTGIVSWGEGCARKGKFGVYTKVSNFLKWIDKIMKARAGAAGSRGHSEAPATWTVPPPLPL
Chain of bovine factor Xa (P00743 41-180 partner limits assumed): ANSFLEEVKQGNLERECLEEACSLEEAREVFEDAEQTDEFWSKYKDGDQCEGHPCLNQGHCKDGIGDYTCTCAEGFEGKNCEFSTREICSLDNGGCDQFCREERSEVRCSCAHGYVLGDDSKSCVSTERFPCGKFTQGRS

[5] = multiple doses 10 mg twice daily, one of twelve subjects

SMILES: COc1ccc(-n2nc(C(N)=O)c3c2C(=O)N(c2ccc(N4CCCCC4=O)cc2)CC3)cc1 [apixaban]
- CL renal ([1]; human, oral, 10 mg, Mean (SD), multiple doses 10 mg twice daily, day 9, n=12): 20 mL/min
- CL renal ([1]; human, po, 10 mg, Mean (SD), single 10 mg oral dose, day 1, n=12): 19.5 mL/min
- Tmax ([1]; human, plasma, oral, 10 mg, Tmax, Median (min, max), multiple doses 10 mg twice daily, day 9, n=12): 3.5 h
- half-life ([1]; human, plasma, oral, 10 mg, t½, Mean (SD), multiple doses 10 mg twice daily, day 9, n=12): 10.8 h
- AUC(0-inf) ([1]; human, plasma, po, 10 mg): 2310 ng·h/mL
- AUC(0-t) ([1]; human, plasma, po, 10 mg): 2270 ng·h/mL
- Cmax ([1]; human, plasma, po, 10 mg): 234 ng/mL
- time at which steady-state conditions were achieved ([1]; multiple doses 10 mg twice daily): by the third day of multiple-dose administration
- t½, Mean (SD) ([1]; single 10 mg oral dose, day 1, n=12): 11.4 (3.6) hours
- breast cancer resistance protein substrate [2]: substrate
- enzyme mediating oxidative metabolism (CYP3A4): primarily mediated via CYP3A4
- severity of adverse events after multiple-dose administration ([3]; 10 mg twice daily): mild
- overall safety and tolerability ([3]; healthy Chinese subjects, 10 mg single and twice-daily doses): safe and well tolerated
- subjects with elevated alanine aminotransferase (ALT) [3, 5]: 8%
- subjects with microscopic hematuria [3, 5]: 8%
- subjects with positive fecal blood [3, 5]: 8%
- adverse events after single dose ([3]; single-dose apixaban 10 mg): No adverse events
- changes in vital signs, physical examinations, or ECGs ([3]; whole study): No clinically significant changes
- deaths, serious adverse events, discontinuations, bleeding-related adverse events ([3]; whole study, 10 mg single and twice-daily doses, n=12): no bleeding-related adverse events reported; also recorded: no deaths, other serious adverse events, adverse events leading to discontinuation, or clinically significant bleeding-related adverse events
- CLR ([4]; Japanese and non-Asian subjects, ref previous studies): 0.49 to 1.07 L/h
- oral bioavailability [4]: ~ 50%
- share of total clearance via the kidneys [4]: 27%
- mean elimination t½ ([4]; healthy Western subjects): approximately 12 hours
- share of dose undergoing oxidative metabolism ([4]; oral administration): ~ 25%
- time to Cmax after oral administration ([4]; oral administration): ~ 3 hours
- time to Cmax ([4]; white and Japanese subjects): 2 to 4 h
- P-glycoprotein substrate (P-glycoprotein): substrate
- maximum anti-Xa activity, mean (SD) (bovine factor Xa; day 9, at 3 hours (peak apixaban concentration), 10 mg twice daily, low-molecular-weight heparin units): 5.57 (SD, 1.54) IU/mL
- minimum anti-Xa activity, mean (SD) (bovine factor Xa; day 9, at 12 hours (trough apixaban concentration), 10 mg twice daily, low-molecular-weight heparin units): 1.94 (SD, 0.54) IU/mL
- relationship between anti-Xa activity and plasma apixaban concentration (bovine factor Xa; single and multiple doses): appears to be linear; also recorded: direct linear relationship
